ChEMBL document CHEMBL1153423, “Identification and characterization of small molecule inhibitors of a class I histone deacetylase from Plasmodium falciparum” (J Med Chem, 2009)

Assays:
[1] = test system: Plasmodium falciparum; experiment: Antimalarial activity against Plasmodium falciparum 3D7 by [3H]hypoxanthine uptake; format: functional, organism-based
[2] = Growth inhibition of human MM1S cells; format: cell-based; settings: mm1.s
[3] = test system: MM1.S; experiment: Inhibition of histone acetylation in human MM1S cells at 0.2 uM relative to untreated control; format: functional
[4] = biological target: T1, Histone deacetylase (Plasmodium falciparum, UniProt Q9XYC7); experiment: Inhibition of Plasmodium falciparum HDAC1 expressed in Drosophila melanogaster S2 cells; format: cell-based
T1 sequence (Q9XYC7 whole entry): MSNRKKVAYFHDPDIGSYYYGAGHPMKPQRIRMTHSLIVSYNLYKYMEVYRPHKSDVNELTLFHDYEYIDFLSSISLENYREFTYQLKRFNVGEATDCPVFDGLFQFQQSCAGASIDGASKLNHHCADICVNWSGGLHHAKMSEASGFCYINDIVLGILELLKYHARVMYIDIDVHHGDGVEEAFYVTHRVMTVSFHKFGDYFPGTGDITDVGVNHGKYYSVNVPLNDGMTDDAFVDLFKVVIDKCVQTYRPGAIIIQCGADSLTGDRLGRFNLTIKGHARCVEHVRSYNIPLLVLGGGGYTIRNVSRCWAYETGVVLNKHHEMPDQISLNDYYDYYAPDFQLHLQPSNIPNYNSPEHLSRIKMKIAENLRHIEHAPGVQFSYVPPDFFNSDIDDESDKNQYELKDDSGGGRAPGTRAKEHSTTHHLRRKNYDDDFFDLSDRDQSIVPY
Procedure, shortened: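 Recombinant pfHDAC-1 cDNA carrying a C-terminal HPC4 epitope tag was expressed in Drosophila S2 cells. A stable pool was selected with blasticidin after co-transfection, and the enzyme was purified via the HPC4 tag. Substrate characterisation used the fluorogenic peptide Ac-Leu-Gly-Lys(Ac)-AMC, with a Michaelis–Menten fit.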

[5] = substrate: Cc1cc(=O)oc2cc(NC(=O)[C@H](CCCCNC(=O)C(F)(F)F)NC(=O)OC(C)(C)C)ccc12; experiment: (§1) Activity of Plasmodium falciparum HDAC1 expressed in Drosophila melanogaster S2 cells by Michaelis-Menten method; format: cell-based
Procedure, shortened: (§2)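 pfHDAC-1 cDNA with a C-terminal HPC4 epitope tag was expressed in a stable blasticidin-selected Drosophila S2 pool and purified through the tag. Activity was measured on the acetyl-lysine AMC peptide substrates Ac-Leu-Gly-Lys(Ac)-AMC and Boc-Lys(trifluoroacetyl)-AMC. kcat and apparent Km were obtained by fitting the Michaelis–Menten model to the rate data.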

[6] = substrate: CC(=O)NCCCC[C@H](NC(=O)CNC(=O)[C@H](CC(C)C)NC(C)=O)C(=O)Nc1ccc2c(C)cc(=O)oc2c1; experiment: as §1; format: cell-based; procedure, shortened: as §2

## O=C(CCCCCC(=O)NN/C=C/c1cccc(O)c1)NO
[1]
  IC50: 99 nM
[2]
  Activity: Non-toxic
[3]
  fold change (FC): 1.2
[4]
  IC50: 59 nM

## CN(C)c1ccc(/C=C/NNC(=O)CCCCCC(=O)NO)c(O)c1
[1]
  IC50: 24 nM
[2]
  Activity: Non-toxic
[3]
  fold change (FC): 1.2
[4]
  IC50: 37 nM

## O=C(CCCCCC(=O)NN/C=C/c1cc2c(cc1Br)OCO2)NO
[1]
  IC50: 59 nM
[2]
  Activity: Non-toxic
[3]
  fold change (FC): 1
[4]
  IC50: 20 nM

## CCC(=O)CCCCC[C@@H]1NC(=O)[C@H]2CCCCN2C(=O)[C@H]([C@@H](C)CC)NC(=O)[C@H](Cc2cn(OC)c3ccccc23)NC1=O [APICIDIN]
[1]
  IC50: 33 nM

## O=C(CCCCCC(=O)NN/C=C/c1cc(O)ccc1Br)NO
[1]
  IC50: 35 nM
[2]
  Activity: Non-toxic
[3]
  fold change (FC): 1
[4]
  IC50: 49 nM

## Cc1[nH]c2ccccc2c1CCNCc1ccc(/C=C/C(=O)NO)cc1 [PANOBINOSTAT]
[1]
  IC50: 21 nM

## O=C(CCCCCC(=O)NN/C=C/c1c(O)ccc2ccccc12)NO
[1]
  IC50: 20 nM
[2]
  Activity: Non-toxic
[3]
  fold change (FC): 1
[4]
  IC50: 41 nM

## O=C(CCCCC(=O)NN/C=C/c1cc(O)ccc1Br)NO
[1]
  IC50: 30 nM
[2]
  Activity: Non-toxic
[3]
  fold change (FC): 1.1
[4]
  IC50: 89 nM

## O=C(CCCCCC(=O)NN/C=C/c1ccccc1Br)NO
[1]
  IC50: 15 nM
[2]
  Activity: Non-toxic
[3]
  fold change (FC): 1.1
[4]
  IC50: 37 nM

## O=C(CCCCCCC(=O)NN/C=C/c1c(O)cc(O)cc1O)NO
[1]
  IC50: 50 nM
[2]
  Activity: Non-toxic
[3]
  fold change (FC): 1.1
[4]
  IC50: 43 nM

## COc1cc(/C=C/NNC(=O)CCCCC(=O)NO)c(Br)cc1O
[1]
  IC50: 498 nM
[2]
  Activity: Non-toxic
[3]
  fold change (FC): 1.2
[4]
  IC50: 59 nM

## O=C(CCCCCC(=O)NN/C=C/c1ccccc1Cl)NO
[1]
  IC50: 288 nM
[2]
  Activity: Non-toxic
[3]
  fold change (FC): 0.9
[4]
  IC50: 90 nM

## CC(/C=C/C(=O)NO)=C\[C@@H](C)C(=O)c1ccc(N(C)C)cc1 [TRICHOSTATIN]
[1]
  IC50: 16 nM
[4]
  IC50: 0.6 nM

## COc1cc(/C=C/NNC(=O)CCCCCC(=O)NO)c(Br)cc1O
[1]
  IC50: 47 nM
[2]
  Activity: Non-toxic
[3]
  fold change (FC): 1
[4]
  IC50: 59 nM

## COc1ccc(Br)c(/C=C/NNC(=O)CCCCCC(=O)NO)c1
[1]
  IC50: > 500 nM
[2]
  Activity: Non-toxic
[3]
  fold change (FC): 1.1
[4]
  IC50: 22 nM

## O=C(CCCCC(=O)NN/C=C/c1ccc(O)cc1Br)NO
[1]
  IC50: 53 nM
[2]
  Activity: Non-toxic
[3]
  fold change (FC): 1.1
[4]
  IC50: 106 nM

## O=C(CCCCCCC(=O)NN/C=C/c1cc(O)ccc1O)NO
[1]
  IC50: 142 nM
[2]
  Activity: Non-toxic
[3]
  fold change (FC): 1.1
[4]
  IC50: 110 nM

## Nc1ccccc1NC(=O)c1ccc(CNC(=O)OCc2cccnc2)cc1 [ENTINOSTAT]
[1]
  IC50: > 10000 nM

## O=C(CCCCCC(=O)NN/C=C/c1ccc(-n2ccnc2)cc1)NO
[1]
  IC50: 57 nM
[2]
  Activity: Non-toxic
[3]
  fold change (FC): 1
[4]
  IC50: 15 nM

## O=C1CCc2c(ccc3ccccc23)O1 [SPLITOMICIN]
[1]
  IC50: > 10000 nM
[4]
  IC50: > 10000 nM

## O=C(CCCCCC(=O)NN/C=C/c1cccnc1Br)NO
[1]
  IC50: 22 nM
[2]
  Activity: Non-toxic
[3]
  fold change (FC): 0.9
[4]
  IC50: 36 nM

B1: Histone deacetylase (Plasmodium falciparum), Q9XYC7 (protein)
chain: T1 sequence (Q9XYC7 whole entry)
[5]
  Km: Not Active
  kcat: Not Active
[6]
  Km: 30 µM
  kcat: 0.19 s⁻¹
